Laboratory results published in ChEMBL document CHEMBL4699476, “Structure-based drug optimization and biological evaluation of tetrahydroquinolin derivatives as selective and potent CBP bromodomain inhibitors” (Bioorg Med Chem Lett, 2020).

Experiments:
CREB-binding protein [1] = target: T1, CREB-binding protein (Homo sapiens, UniProt Q92793); experiment: Inhibition of CBP BRD (unknown origin) by TR-FRET assay
Target sequence in this assay (Q92793 whole entry): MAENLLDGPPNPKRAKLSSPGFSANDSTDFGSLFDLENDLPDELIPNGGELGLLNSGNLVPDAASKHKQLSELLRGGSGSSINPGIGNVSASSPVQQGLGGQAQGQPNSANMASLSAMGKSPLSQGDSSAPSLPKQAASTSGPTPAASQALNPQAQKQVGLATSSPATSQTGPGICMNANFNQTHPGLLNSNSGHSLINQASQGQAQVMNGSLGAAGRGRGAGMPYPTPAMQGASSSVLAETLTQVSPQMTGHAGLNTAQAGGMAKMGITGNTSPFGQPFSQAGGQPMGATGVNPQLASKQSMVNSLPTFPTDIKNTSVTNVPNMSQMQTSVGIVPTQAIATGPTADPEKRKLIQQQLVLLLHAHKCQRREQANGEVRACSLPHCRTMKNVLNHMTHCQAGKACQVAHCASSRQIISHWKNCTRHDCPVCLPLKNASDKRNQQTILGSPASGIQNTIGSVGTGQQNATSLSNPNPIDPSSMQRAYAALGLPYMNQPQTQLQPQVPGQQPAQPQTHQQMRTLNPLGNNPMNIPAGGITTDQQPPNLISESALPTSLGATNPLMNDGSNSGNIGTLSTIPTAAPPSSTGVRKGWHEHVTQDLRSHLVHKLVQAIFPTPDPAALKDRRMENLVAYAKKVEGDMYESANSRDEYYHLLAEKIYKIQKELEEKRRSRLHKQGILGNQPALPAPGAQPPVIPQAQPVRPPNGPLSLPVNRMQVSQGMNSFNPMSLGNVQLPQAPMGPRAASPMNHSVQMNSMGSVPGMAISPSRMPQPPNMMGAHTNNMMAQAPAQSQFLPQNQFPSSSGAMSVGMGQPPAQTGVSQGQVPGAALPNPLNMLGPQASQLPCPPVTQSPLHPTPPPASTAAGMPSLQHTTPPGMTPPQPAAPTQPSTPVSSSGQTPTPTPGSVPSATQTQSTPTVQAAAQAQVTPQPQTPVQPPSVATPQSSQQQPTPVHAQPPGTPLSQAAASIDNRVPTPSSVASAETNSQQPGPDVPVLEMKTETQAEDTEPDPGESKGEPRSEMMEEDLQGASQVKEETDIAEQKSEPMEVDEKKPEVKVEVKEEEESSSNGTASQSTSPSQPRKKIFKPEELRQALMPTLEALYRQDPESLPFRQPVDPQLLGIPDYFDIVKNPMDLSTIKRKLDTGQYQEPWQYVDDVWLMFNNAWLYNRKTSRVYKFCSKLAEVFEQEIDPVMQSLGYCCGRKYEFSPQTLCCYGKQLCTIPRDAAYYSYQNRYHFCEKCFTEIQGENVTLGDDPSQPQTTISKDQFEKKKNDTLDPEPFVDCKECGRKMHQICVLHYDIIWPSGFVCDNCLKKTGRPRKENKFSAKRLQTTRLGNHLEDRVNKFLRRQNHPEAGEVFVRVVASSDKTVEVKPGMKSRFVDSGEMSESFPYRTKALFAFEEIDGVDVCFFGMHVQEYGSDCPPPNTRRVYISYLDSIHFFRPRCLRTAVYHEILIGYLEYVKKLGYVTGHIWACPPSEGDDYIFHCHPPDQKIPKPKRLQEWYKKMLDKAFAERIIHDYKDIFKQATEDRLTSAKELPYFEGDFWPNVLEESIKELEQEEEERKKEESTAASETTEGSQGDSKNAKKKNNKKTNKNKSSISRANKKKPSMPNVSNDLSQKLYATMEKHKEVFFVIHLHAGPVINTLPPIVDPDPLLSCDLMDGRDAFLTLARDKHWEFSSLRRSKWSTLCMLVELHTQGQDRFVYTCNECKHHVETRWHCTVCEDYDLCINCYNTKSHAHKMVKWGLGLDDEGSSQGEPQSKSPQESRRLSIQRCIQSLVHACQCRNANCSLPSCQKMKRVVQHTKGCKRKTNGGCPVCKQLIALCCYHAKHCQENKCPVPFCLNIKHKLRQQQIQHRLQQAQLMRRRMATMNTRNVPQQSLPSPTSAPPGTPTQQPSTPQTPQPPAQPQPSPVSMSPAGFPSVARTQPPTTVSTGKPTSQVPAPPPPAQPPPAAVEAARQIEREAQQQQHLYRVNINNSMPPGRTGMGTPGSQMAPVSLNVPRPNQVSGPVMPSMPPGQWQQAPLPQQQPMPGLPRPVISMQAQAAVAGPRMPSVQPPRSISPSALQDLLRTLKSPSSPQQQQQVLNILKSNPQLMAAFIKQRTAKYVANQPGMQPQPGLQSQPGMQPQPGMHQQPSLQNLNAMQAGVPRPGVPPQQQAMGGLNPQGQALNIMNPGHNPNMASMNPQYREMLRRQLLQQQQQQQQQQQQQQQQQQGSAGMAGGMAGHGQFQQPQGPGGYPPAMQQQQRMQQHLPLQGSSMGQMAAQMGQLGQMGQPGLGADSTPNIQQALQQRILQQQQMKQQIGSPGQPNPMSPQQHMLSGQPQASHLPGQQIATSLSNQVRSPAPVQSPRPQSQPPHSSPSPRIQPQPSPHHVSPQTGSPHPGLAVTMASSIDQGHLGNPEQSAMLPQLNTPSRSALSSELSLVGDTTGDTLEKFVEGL

MV4-11 [2] = experiment: Antiproliferative activity against human MV4-11 cells at 6.25 uM incubated for 6 days relative to control; type: functional; conditions: MV4-11, 144 h, time 6 day
Summary of the method: (§1)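 MV4-11 AML cells exposed to test agent at 6.25 or 1.56 µM for 6 days; viability read as percent growth inhibition versus control; inhibition rates are means of at least two determinations.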

MV4-11 [3] = experiment: Antiproliferative activity against human MV4-11 cells at 1.56 uM incubated for 6 days relative to control; type: functional; conditions: MV4-11, 144 h, time 6 day; summary of the method: as §1
MV4-11 [4] = experiment: Antiproliferative activity against human MV4-11 cells incubated for 6 days relative to control; type: functional, cell-based; conditions: MV4-11, 144 h
Summary of the method: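 MV4-11 cells treated for 6 days; IC50 derived for agents giving over 50% growth inhibition at 1.56 µM; values reported with ± error.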

CREB-binding protein [5] = target: T1, CREB-binding protein; experiment: Inhibition of GST-tagged CBP BRD (unknown origin) incubated for 30 mins by HTRF assay
Target sequence in this assay (Q92793 whole entry): as above

[6] = target: T2, Bromodomain-containing protein 4 (Homo sapiens, UniProt O60885); experiment: Inhibition of BRD4 BD1 (unknown origin) by ALPHAScreen assay
[7] = target: T2, Bromodomain-containing protein 4; experiment: Inhibition of BRD4 BD2 (unknown origin) by ALPHAScreen assay
CREB-binding protein [8] = target: T1, CREB-binding protein; experiment: Binding affinity to CBP BRD (unknown origin) by microscale thermophoresis assay
Target sequence in this assay (Q92793 whole entry): as above

CREB-binding protein [9] = target: T1, CREB-binding protein; experiment: Inhibition of CBP in human MV4-11 cells assessed as decrease in c-myc protein expression incubated for 12 hrs by Western blot analysis; type: cell-based; conditions: dose microM 0.25-2, time 12.0 hrs
Summary of the method: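 MV4-11 cells treated at 0, 0.25, 0.5, 1 and 2 µM for 12 h; c-Myc protein level assessed by Western blot.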
Target sequence in this assay (Q92793 2-2442 limits assumed): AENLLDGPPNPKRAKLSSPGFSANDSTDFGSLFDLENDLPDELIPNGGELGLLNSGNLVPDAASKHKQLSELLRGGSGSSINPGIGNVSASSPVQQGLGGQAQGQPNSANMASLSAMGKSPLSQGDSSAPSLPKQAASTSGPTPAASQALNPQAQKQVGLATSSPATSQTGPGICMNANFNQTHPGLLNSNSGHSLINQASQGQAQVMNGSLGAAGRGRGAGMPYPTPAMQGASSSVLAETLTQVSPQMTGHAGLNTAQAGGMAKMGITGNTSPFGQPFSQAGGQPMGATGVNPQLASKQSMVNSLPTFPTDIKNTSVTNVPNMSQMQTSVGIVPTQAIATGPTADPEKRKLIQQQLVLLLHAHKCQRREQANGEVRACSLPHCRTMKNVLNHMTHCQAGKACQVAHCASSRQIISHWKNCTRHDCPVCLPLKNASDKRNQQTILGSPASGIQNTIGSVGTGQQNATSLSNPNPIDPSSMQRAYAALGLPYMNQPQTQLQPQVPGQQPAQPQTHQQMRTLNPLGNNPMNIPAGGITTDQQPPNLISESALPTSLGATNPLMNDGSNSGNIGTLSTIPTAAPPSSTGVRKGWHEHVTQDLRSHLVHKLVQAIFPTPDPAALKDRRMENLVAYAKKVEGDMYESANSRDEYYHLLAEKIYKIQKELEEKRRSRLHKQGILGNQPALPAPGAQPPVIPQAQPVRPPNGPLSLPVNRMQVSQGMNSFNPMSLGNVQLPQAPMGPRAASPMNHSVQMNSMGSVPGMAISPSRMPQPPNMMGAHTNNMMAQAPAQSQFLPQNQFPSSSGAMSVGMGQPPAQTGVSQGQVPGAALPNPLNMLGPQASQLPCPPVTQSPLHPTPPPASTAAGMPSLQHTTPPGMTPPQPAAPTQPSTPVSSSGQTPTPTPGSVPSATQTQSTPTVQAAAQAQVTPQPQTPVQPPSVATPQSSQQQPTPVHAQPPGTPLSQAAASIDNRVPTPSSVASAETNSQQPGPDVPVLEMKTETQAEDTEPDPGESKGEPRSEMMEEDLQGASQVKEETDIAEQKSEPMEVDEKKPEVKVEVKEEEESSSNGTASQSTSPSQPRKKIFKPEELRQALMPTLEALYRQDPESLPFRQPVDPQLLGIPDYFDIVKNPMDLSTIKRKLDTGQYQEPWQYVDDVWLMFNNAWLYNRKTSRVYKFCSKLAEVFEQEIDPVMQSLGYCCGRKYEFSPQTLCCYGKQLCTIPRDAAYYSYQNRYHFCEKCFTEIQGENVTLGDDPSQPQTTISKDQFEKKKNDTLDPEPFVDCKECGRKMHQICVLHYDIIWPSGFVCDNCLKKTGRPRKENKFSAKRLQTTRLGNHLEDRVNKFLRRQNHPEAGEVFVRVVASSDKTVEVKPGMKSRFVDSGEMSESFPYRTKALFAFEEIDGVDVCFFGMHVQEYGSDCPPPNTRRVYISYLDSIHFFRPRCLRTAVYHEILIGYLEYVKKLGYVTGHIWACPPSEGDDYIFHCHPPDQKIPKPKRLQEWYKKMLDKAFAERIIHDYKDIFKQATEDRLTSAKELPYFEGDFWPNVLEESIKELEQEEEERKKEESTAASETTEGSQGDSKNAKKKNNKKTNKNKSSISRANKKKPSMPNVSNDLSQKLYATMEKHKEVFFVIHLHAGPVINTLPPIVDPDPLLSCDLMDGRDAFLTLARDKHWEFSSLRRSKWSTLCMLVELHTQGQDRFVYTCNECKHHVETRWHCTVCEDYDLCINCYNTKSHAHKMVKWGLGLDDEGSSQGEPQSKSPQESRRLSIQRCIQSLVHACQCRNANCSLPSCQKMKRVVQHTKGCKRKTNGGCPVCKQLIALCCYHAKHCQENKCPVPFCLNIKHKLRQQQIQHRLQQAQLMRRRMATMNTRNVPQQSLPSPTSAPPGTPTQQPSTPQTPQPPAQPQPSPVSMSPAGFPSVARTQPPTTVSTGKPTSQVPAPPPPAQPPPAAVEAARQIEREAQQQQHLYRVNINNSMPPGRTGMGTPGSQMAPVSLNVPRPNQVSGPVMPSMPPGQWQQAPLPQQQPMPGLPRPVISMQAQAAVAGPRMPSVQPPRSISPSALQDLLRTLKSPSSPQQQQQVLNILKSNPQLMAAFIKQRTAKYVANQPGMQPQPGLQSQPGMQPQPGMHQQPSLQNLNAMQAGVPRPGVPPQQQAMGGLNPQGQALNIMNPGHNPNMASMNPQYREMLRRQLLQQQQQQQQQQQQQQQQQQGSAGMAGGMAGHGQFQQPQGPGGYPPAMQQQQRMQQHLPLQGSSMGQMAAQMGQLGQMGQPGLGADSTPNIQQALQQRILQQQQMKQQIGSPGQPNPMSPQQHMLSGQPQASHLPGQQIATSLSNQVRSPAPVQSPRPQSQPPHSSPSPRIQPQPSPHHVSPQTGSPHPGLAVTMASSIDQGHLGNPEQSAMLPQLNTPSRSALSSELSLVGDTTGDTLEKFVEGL

Homo sapiens [10] = organism: Homo sapiens; experiment: Selectivity index, ratio of IC50 for BR4 BD1 (unknown origin) to IC50 for CBP BRD (unknown origin)
Homo sapiens [11] = organism: Homo sapiens; experiment: Selectivity index, ratio of IC50 for BR4 BD2 (unknown origin) to IC50 for CBP BRD (unknown origin)

SMILES: CNC(=O)N1CCCc2ccc(NC(=O)c3ccc(-c4ccccn4)cc3)cc21
- IC50 (CREB-binding protein [1]): 0.102 µM
- inhibition at 6.25 µM (MV4-11 [2]): 79.2%
- inhibition at 1.56 µM (MV4-11 [3]): 31.9%

SMILES: CNC(=O)N1CCCc2ccc(NC(=O)c3cccc(-c4cnn(C(C)=O)c4)c3)cc21
- IC50 (CREB-binding protein [1]): 0.0765 µM
- inhibition at 6.25 µM (MV4-11 [2]): 82%
- inhibition at 1.56 µM (MV4-11 [3]): 33.5%

SMILES: CNC(=O)N1CCCc2ccc(NC(=O)c3ccc(-c4ccn(C)n4)cc3)cc21
- IC50 (CREB-binding protein [1]): 0.0402 µM
- inhibition at 6.25 µM (MV4-11 [2]): 97%
- inhibition at 1.56 µM (MV4-11 [3]): 72.2%
- IC50 (MV4-11 [4]): 0.83 µM

SMILES: CNC(=O)N1CCCc2ccc(NC(=O)c3cccc(-c4cnn(S(C)(=O)=O)c4)c3)cc21
- IC50 (CREB-binding protein [1]): 0.286 µM
- inhibition at 6.25 µM (MV4-11 [2]): 18%
- inhibition at 1.56 µM (MV4-11 [3]): 1.6%

SMILES: CNC(=O)N1CCCc2ccc(NC(=O)c3cccc(-c4cc[nH]n4)c3)cc21
- IC50 (CREB-binding protein [1]): 0.0929 µM
- inhibition at 6.25 µM (MV4-11 [2]): 89.7%
- inhibition at 1.56 µM (MV4-11 [3]): 27.3%

SMILES: CNC(=O)N1CCCc2ccc(NC(=O)c3ccc(-c4ccn(S(C)(=O)=O)n4)cc3)cc21
- IC50 (CREB-binding protein [1]): 0.0744 µM
- inhibition at 6.25 µM (MV4-11 [2]): 57.2%
- inhibition at 1.56 µM (MV4-11 [3]): 8.81%

SMILES: CNC(=O)N1CCCc2ccc(NC(=O)c3ccc(-c4cnn(S(C)(=O)=O)c4)cc3)cc21
- IC50 (CREB-binding protein [1]): 0.0931 µM
- inhibition at 6.25 µM (MV4-11 [2]): 40.2%
- inhibition at 1.56 µM (MV4-11 [3]): 4.5%

SMILES: CNC(=O)N1CCCc2ccc(NC(=O)c3ccc(-c4cn[nH]c4)cc3)cc21
- IC50 (CREB-binding protein [1]): 0.0477 µM
- inhibition at 6.25 µM (MV4-11 [2]): 98.3%
- inhibition at 1.56 µM (MV4-11 [3]): 73.5%
- IC50 (MV4-11 [4]): 0.87 µM

SMILES: CNC(=O)N1CCCc2ccc(NC(=O)c3ccc(-c4cnn(C)c4)cc3)cc21
- IC50 (CREB-binding protein [1]): 0.0374 µM
- inhibition at 6.25 µM (MV4-11 [2]): 94.4%
- inhibition at 1.56 µM (MV4-11 [3]): 77.3%
- IC50 (MV4-11 [4]): 0.73 µM

SMILES: CNC(=O)N1CCCc2ccc(NC(=O)c3cccc(-c4ccncc4)c3)cc21
- IC50 (CREB-binding protein [5]): 0.0633 µM
- IC50 (CREB-binding protein [1]): 0.0633 µM

SMILES: CNC(=O)N1CCCc2ccc(NC(=O)c3ccc(-c4cccnc4)cc3)cc21
- IC50 (CREB-binding protein [1]): 0.0537 µM
- inhibition at 6.25 µM (MV4-11 [2]): 92.1%
- inhibition at 1.56 µM (MV4-11 [3]): 62.5%
- IC50 (MV4-11 [4]): 1.16 µM

SMILES: CNC(=O)N1CCCc2ccc(NC(=O)c3cccc(-c4ccn(C)n4)c3)cc21
- IC50 (CREB-binding protein [1]): 0.0457 µM
- inhibition at 6.25 µM (MV4-11 [2]): 99.5%
- inhibition at 1.56 µM (MV4-11 [3]): 70.5%
- IC50 (MV4-11 [4]): 0.98 µM

SMILES: C[C@@H]1CC(=O)Nc2cccc(-c3ccc4c(c3)c(-c3cnn(C)c3)nn4C)c2N1
- IC50 [6]: 12 µM
- IC50 [7]: 18.8 µM

SMILES: CNC(=O)N1CCCc2ccc(NC(=O)c3ccccc3-c3ccccc3)cc21
- IC50 (CREB-binding protein [5]): 0.213 µM
- inhibition at 6.25 µM (MV4-11 [2]): 1.39%
- inhibition at 1.56 µM (MV4-11 [3]): 2.83%

SMILES: CNC(=O)N1CCCc2ccc(NC(=O)c3ccc(-c4cnn(C(C)=O)c4)cc3)cc21
- IC50 (CREB-binding protein [1]): 0.0852 µM
- inhibition at 6.25 µM (MV4-11 [2]): 83.8%
- inhibition at 1.56 µM (MV4-11 [3]): 23.9%

SMILES: CNC(=O)N1CCCc2ccc(NC(=O)c3ccc(-c4ccn(C(C)=O)n4)cc3)cc21
- IC50 (CREB-binding protein [1]): 0.0523 µM
- inhibition at 6.25 µM (MV4-11 [2]): 91.3%
- inhibition at 1.56 µM (MV4-11 [3]): 35.8%

SMILES: CNC(=O)N1CCCc2ccc(NC(=O)c3cccc(-c4ccccc4)c3)cc21
- IC50 (CREB-binding protein [5]): 8.41 µM
- inhibition at 6.25 µM (MV4-11 [2]): 60.4%
- inhibition at 1.56 µM (MV4-11 [3]): 10.7%

SMILES: CNC(=O)N1CCCc2ccc(NC(=O)c3ccc(-c4cc[nH]n4)cc3)cc21
- IC50 [6]: 8.4 µM
- IC50 (CREB-binding protein [1]): 0.0195 µM
- Kd (CREB-binding protein [8]): 0.0254 µM
- IC50 [7]: 19 µM
- inhibition at 6.25 µM (MV4-11 [2]): 99.1%
- inhibition at 1.56 µM (MV4-11 [3]): 92.5%
- IC50 (MV4-11 [4]): 0.55 µM
- inhibition (CREB-binding protein [9]): Dose-dependent effect
- Ratio IC50 (Homo sapiens [10]): > 400
- Ratio IC50 (Homo sapiens [11]): > 400

SMILES: CNC(=O)N1CCCc2ccc(NC(=O)c3ccc(-c4ccccc4)cc3)cc21
- IC50 (CREB-binding protein [1]): 0.195 µM
- inhibition at 6.25 µM (MV4-11 [2]): 74.3%
- inhibition at 1.56 µM (MV4-11 [3]): 19.6%

SMILES: COC(=O)N1CCCc2ccc(NC(=O)C3CC=CCC3C(=O)O)cc21 (centres undefined)
- IC50 (CREB-binding protein [5]): 2.3 µM

SMILES: CNC(=O)N1CCCc2ccc(NC(=O)c3ccc(-c4ccncc4)cc3)cc21
- IC50 (CREB-binding protein [1]): 0.0892 µM
- inhibition at 6.25 µM (MV4-11 [2]): 88.7%
- inhibition at 1.56 µM (MV4-11 [3]): 37.6%

SMILES: CNC(=O)N1CCCc2ccc(NC(=O)c3cccc(-c4cnn(C)c4)c3)cc21
- IC50 (CREB-binding protein [1]): 0.0554 µM
- inhibition at 6.25 µM (MV4-11 [2]): 93.5%
- inhibition at 1.56 µM (MV4-11 [3]): 71.2%
- IC50 (MV4-11 [4]): 1.04 µM

SMILES: CNC(=O)N1CCCc2ccc(NC(=O)c3cccc(-c4cn[nH]c4)c3)cc21
- IC50 (CREB-binding protein [1]): 0.0913 µM
- inhibition at 6.25 µM (MV4-11 [2]): 77.7%
- inhibition at 1.56 µM (MV4-11 [3]): 27.9%

SMILES: CNC(=O)N1CCCc2ccc(NC(=O)c3cccc(-c4ccn(S(C)(=O)=O)n4)c3)cc21
- IC50 (CREB-binding protein [1]): 0.103 µM
- inhibition at 6.25 µM (MV4-11 [2]): 37%
- inhibition at 1.56 µM (MV4-11 [3]): 4.03%

SMILES: CNC(=O)N1CCCc2ccc(NC(=O)c3cccc(-c4ccn(C(C)=O)n4)c3)cc21
- IC50 (CREB-binding protein [1]): 0.0946 µM
- inhibition at 6.25 µM (MV4-11 [2]): 87.6%
- inhibition at 1.56 µM (MV4-11 [3]): 27.6%
